From ChEMBL document CHEMBL3399983, “Synthesis and biological activity of novel mono-indole and mono-benzofuran inhibitors of bacterial transcription initiation complex formation” (Bioorg Med Chem, 2015) come the findings set out here.

The nature of test [1]: Inhibition of interaction of RNA polymerase beta' subunit CH-region and region 2.2 of RNA polymerase sigma factor RpoD/RNA polymerase sigma factor sigA (unknown origin) at 15 uM […] followed by incubation at room temperature for 1 hr by ELISA method.
The test system of test [2] is Bacillus subtilis. Kind of test: Growth inhibition of Bacillus subtilis 168 at 200 uM incubated for 16 hrs. The format is functional. The note with it: for inhibition of growth at 200 µM: Bacillus subtilis, 168, 16 h, read-out: GI.
For test [3], the system named is Escherichia coli. Kind of test: Growth inhibition of Escherichia coli DH5[alpha] at 200 uM incubated for 16 hrs. Format: functional. The note with it: for inhibition of growth at 200 µM: read-out: GI. A digest of the protocol:
(§1)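 E. coli DH5α grown at 37 °C in LB with shaking to OD600 0.6–0.7, then added to wells holding compound diluted from a 50 mM DMSO stock. Plates shaken at 37 °C, with OD600 read every 10 min over 16 h against an LB blank. Growth inhibition expressed as % of the no-inhibitor control.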

The test system of test [4] is Bacillus subtilis. Kind of test: Growth inhibition of Bacillus subtilis 168 assessed as effect on exponential phase of bacterial growth at 200 uM incubated for 16 hrs. The format is functional. The note with it: Bacillus subtilis, 168, 16 h; read-out: GI.
For test [5], the system named is Escherichia coli. Kind of test: Growth inhibition of Escherichia coli DH5[alpha] assessed as effect on exponential phase of bacterial growth at 200 uM incubated for 16 hrs. Conditions: read-out: GI. Format: functional. A digest of the protocol: as §1
Test [6] relates to Escherichia coli. Put plainly: Growth inhibition of Escherichia coli DH5[alpha] incubated for 16 hrs. Format: functional. The procedure, abridged:
as §1

Test [7] in a line: Inhibition of interaction of RNA polymerase beta' subunit CH-region and region 2.2 of RNA polymerase sigma factor RpoD/RNA polymerase sigma factor sigA (unknown origin) pre-incubated at 37 degC for 15 mins with enzyme followed by incubation at room temperature for 1 hr by ELISA method.
The test system of a further test is Staphylococcus aureus. Put plainly: Growth inhibition of Staphylococcus aureus at 200 uM incubated for 16 hrs. Format: functional. Conditions: read-out: GI.
Test [8] concerns Bacillus subtilis. Put plainly: Growth inhibition of Bacillus subtilis 168 incubated for 16 hrs. The format is functional.

Calls of active or inactive are those of the source. No cut-off for these calls is given here.

As for `COc1cc(OC)c2c(-c3ccc(Br)cc3)c[nH]c2c1C(=O)Nc1ccccc1`, the inhibition in test [1] was determined as 49%. For the same compound, the inhibition of growth at 200 µM with Bacillus subtilis [2] worked out at 7%; in the test with Escherichia coli [3], 13%.
Consider `COc1cc(OC)c2c(-c3ccc(Br)cc3)c[nH]c2c1C(=O)Nc1ccc(C)cc1`, for which the results for the inhibition of growth at 200 µM with Bacillus subtilis [2] and in the test with Escherichia coli [3] were 36% and 12%, respectively.
Take `O=C(C(=O)N1CCCCC1)c1c[nH]c2ccccc12`: the inhibition in test [1] came out at 37%. Besides, the inhibition of growth at 200 µM with Bacillus subtilis [2] was 12%; in the test on Escherichia coli [3], 9%.
The matching figures for `COc1cc(OC)c2c(-c3ccc(Br)cc3)c(C(=O)C(=O)N3CCN(c4ccccn4)CC3)[nH]c2c1`: 25%, 19% and 38%.
Regarding `COc1cc(OC)c2c(-c3ccc(Br)cc3)c(C(=O)C(=O)N3CCCC3)[nH]c2c1`, in [1], the inhibition entry was “inactive”. In addition, the “growth inhibition (GI)” value in the test with Bacillus subtilis [2] and in the test with Escherichia coli [3] was “inactive” each time.
In the case of `COc1cc(OC)c2c(C)c(C)[nH]c2c1C(=O)C(=O)N1CCOCC1`, in the test with Bacillus subtilis [4], the inhibition of growth at 200 µM worked out at 42%. In addition, the inhibition in [1] was found to be 7%. The “growth inhibition (GI)” value in the test on Escherichia coli [3] was “inactive”.
On to `COc1cc(OC)c2c(-c3ccc(Cl)cc3)c[nH]c2c1C(=O)C(=O)NNc1ccccc1`, for which the inhibition in [1] was determined as 26%. Moreover, the “growth inhibition (GI)” value in the test with Bacillus subtilis [2] is “inactive”. Besides, the inhibition of growth at 200 µM with Escherichia coli [3] came out at 20%.
For the compound `COc1cc(OC)c2c(-c3ccc(Cl)cc3)c[nH]c2c1C(=O)C(=O)N1CCOCC1`, the inhibition of growth at 200 µM in the test with Escherichia coli [5] was found to be 38%. Besides, the inhibition entry in test [1] was “inactive”. Further, in the test on Bacillus subtilis [2], the “growth inhibition (GI)” value is “inactive”.
As to `COc1cc(OC)c2c(-c3ccc(Cl)cc3)c[nH]c2c1C(=O)Nc1ccc(C)cc1`, the inhibition of growth at 200 µM with Bacillus subtilis [2] and with Escherichia coli [3] was 13% each time.
In test [1], `COc1cc(OC)c2c(-c3ccc(Cl)cc3)c[nH]c2c1C(=O)C(=O)Nc1ccccc1` returned an inhibition of 23%. The values for the inhibition of growth at 200 µM in the test on Bacillus subtilis [2] and in the test on Escherichia coli [3] were 26% and 23%, respectively.
Turning to `COc1cc(OC)c2c(-c3ccc(Br)cc3)c[nH]c2c1C(=O)C(=O)Nc1ccc(C)cc1`, in the test with Bacillus subtilis [2], the “growth inhibition (GI)” value was “inactive”. Also, in the test on Escherichia coli [3], the inhibition of growth at 200 µM came out at 29%.
In test [1], `COc1cc(OC)c2c(C)c(C(=O)C(=O)N3CCN(c4ccccn4)CC3)[nH]c2c1` returned an inhibition of 48%. In addition, the inhibition of growth at 200 µM in the test on Bacillus subtilis [2] was 14%; with Escherichia coli [3], 38%.
Turning to `COc1cc(OC)c2c(C)c(C(=O)C(=O)N3CCN(C)CC3)[nH]c2c1`, the inhibition in test [1] came out at 44%. Moreover, the “growth inhibition (GI)” value with Bacillus subtilis [2] and with Escherichia coli [3] was “inactive” each time.
In the case of `COc1cc(OC)c2c(-c3ccc(Br)cc3)c[nH]c2c1C(=O)C(=O)N1CCN(Cc2ccccc2)CC1`, the inhibition in [1] turned out to be 8%. Also, the “growth inhibition (GI)” value in the test with Bacillus subtilis [2] is “inactive”. Further, the inhibition of growth at 200 µM in the test with Escherichia coli [3] worked out at 6%.
`COc1cc(OC)c2c(-c3ccccc3)c(C(=O)C(=O)N3CCN(c4ccccn4)CC3)oc2c1` returned an inhibition in [1] of 41%. The inhibition of growth at 200 µM came out at 3% in the test on Bacillus subtilis [2] and 10% in the test on Escherichia coli [3].
For the compound `COc1cc(OC)c2c(-c3ccc(Cl)cc3)c(C(=O)C(=O)N3CCOCC3)[nH]c2c1`, the inhibition of growth at 200 µM in the test with Bacillus subtilis [4] and in the test with Escherichia coli [3] was 37% each time. Also, the inhibition in test [1] was found to be 27%.
In turn, `COc1cc(OC)c2c(C)c(C(=O)C(=O)N3CCCC3)[nH]c2c1` registered an inhibition in test [1] of 44%. Besides, the “growth inhibition (GI)” value in the test with Bacillus subtilis [2] and with Escherichia coli [3] was “inactive” in each case.
Consider `O=C(C(=O)N1CCN(c2ccccn2)CC1)c1c[nH]c2ccccc12`, for which, in test [1], the inhibition stood at 27%. Besides, the inhibition of growth at 200 µM with Bacillus subtilis [2] is 10%; in the test with Escherichia coli [3] it was 4%.
Compound `COc1cc(OC)c2c(-c3ccc(Cl)cc3)c[nH]c2c1C(=O)NNc1ccccc1` displayed an inhibition in test [1] of 60%. In the test with Bacillus subtilis [2], the “growth inhibition (GI)” value is “inactive”. Also, the inhibition of growth at 200 µM in the test on Escherichia coli [3] stood at 21%.
The matching figures for `COc1cc(OC)c2c(-c3ccc(Br)cc3)c[nH]c2c1C(=O)NNc1ccccc1`: 44%, “inactive” and 23%.
Turning to `COc1cc(OC)c2c(-c3ccc(Br)cc3)c[nH]c2c1C(=O)C(=O)N1CCOCC1`, the inhibition of growth at 200 µM with Escherichia coli [5] was found to be 59%. This compound also showed an inhibition in test [1] of 31%. The compound also returned a GI with Escherichia coli [6] of more than 100 µM. The “growth inhibition (GI)” value in the test on Bacillus subtilis [2] was “inactive”. The IC50 in test [7] was found to be 33.9 µM.
For `COc1cc(OC)c2c(-c3ccc(Cl)cc3)c[nH]c2c1C(=O)C(=O)N1CCCC1`, the inhibition of growth at 200 µM in the test on Staphylococcus aureus is 60%; in the test on Escherichia coli [3], 23%. For the same compound, the inhibition result in test [1] is “inactive”.
On to `O=C(C(=O)N1CCN(Cc2ccccc2)CC1)c1c[nH]c2ccccc12`, for which the inhibition in test [1] worked out at 21%. The inhibition of growth at 200 µM in the test with Bacillus subtilis [2] amounted to 70%; in the test on Escherichia coli [3], 6%.
`COc1cc(OC)c2c(-c3ccc(Cl)cc3)c(C(=O)N3CCOCC3)[nH]c2c1`: the inhibition result in test [1] is “inactive”. For the same compound, the “growth inhibition (GI)” value in the test with Bacillus subtilis [2] was “inactive”. The inhibition of growth at 200 µM in the test on Escherichia coli [3] came to 42%.
In test [1], `O=C(C(=O)N1CCOCC1)c1c[nH]c2ccccc12` gave an inhibition of 39%. For the same compound, in the test on Bacillus subtilis [2], the “growth inhibition (GI)” value was “inactive”. Further, the inhibition of growth at 200 µM with Escherichia coli [3] turned out to be 4%.
`COc1cc(OC)c2c(C)c(C(=O)C(=O)N3CCOCC3)[nH]c2c1`: the inhibition in [1] came out at 33%. Moreover, the inhibition of growth at 200 µM with Bacillus subtilis [2] and in the test with Escherichia coli [3] was 2% throughout.
`COc1cc(OC)c2c(C)c(C)[nH]c2c1C(=O)C(=O)N1CCCCC1`: the inhibition of growth at 200 µM with Bacillus subtilis [4] was determined as 57%; with Escherichia coli [3], 24%. Besides, the inhibition in test [1] was 39%.
Turning to `COc1cc(OC)c2c(-c3ccc(Cl)cc3)c[nH]c2c1C(=O)C(=O)N1CCCCC1`, the inhibition entry in test [1] is “inactive”. Further, the “growth inhibition (GI)” value in the test on Bacillus subtilis [2] and in the test with Escherichia coli [3] was “inactive” each time.
For `COc1cc(OC)c2c(C)c(C)[nH]c2c1C(=O)C(=O)N1CCN(c2ccccn2)CC1`, in test [1], the inhibition stood at 27%. In addition, the inhibition of growth at 200 µM with Bacillus subtilis [2] came out at 12%; with Escherichia coli [3], 13%.
For the compound `COc1cc(OC)c2c(C)c(C(=O)C(=O)N3CCCCC3)[nH]c2c1`, the inhibition in test [1] stood at 17%. Further, the “growth inhibition (GI)” value in the test on Bacillus subtilis [2] and in the test with Escherichia coli [3] was “inactive” each time.
With `COc1cc(OC)c2c(-c3ccc(Cl)cc3)c(C(=O)C(=O)N3CCCCC3)[nH]c2c1`, the inhibition entry in test [1] was “inactive”. Further, the “growth inhibition (GI)” value in the test on Bacillus subtilis [2] was “inactive”. Moreover, the inhibition of growth at 200 µM in the test with Escherichia coli [3] was determined as 18%.
In test [1], `COc1cc(OC)c2c(-c3ccc(Br)cc3)c[nH]c2c1C(=O)C(=O)NNc1ccccc1` returned an inhibition of 34%. Also, the inhibition of growth at 200 µM stood at 10% in the test with Bacillus subtilis [2] and 24% in the test on Escherichia coli [3].
The matching figures for `COc1cc(OC)c2c(-c3ccc(Br)cc3)c(C(=O)C(=O)N3CCCCC3)[nH]c2c1`: 39%, 22% and 7%.
The matching figures for `COc1cc(OC)c2c(C)c(C(=O)C(=O)N3CCN(Cc4ccccc4)CC3)[nH]c2c1`: 46%, 7% and 16%.
Consider `CCOC(=O)CNC(=O)C(=O)c1[nH]c2cc(OC)cc(OC)c2c1-c1ccc(Cl)cc1`, for which the inhibition in test [1] came to 42%. In addition, the “growth inhibition (GI)” value in the test on Bacillus subtilis [2] was “inactive”. Further, in the test with Escherichia coli [3], the inhibition of growth at 200 µM stood at 53%.
The matching figures for `COc1cc(OC)c2c(-c3ccc(Cl)cc3)c[nH]c2c1C(=O)C(=O)Nc1ccc(C)cc1`: 37%, “inactive” and 20%.
Take `COc1cc(OC)c2c(-c3ccc(Br)cc3)c[nH]c2c1C(=O)C(=O)Nc1ccccc1`: in test [1], the inhibition was determined as 34%. The figures for the inhibition of growth at 200 µM in the test on Bacillus subtilis [2] and in the test on Escherichia coli [3] were 36% and 33%, respectively.
`COc1cc(OC)c2c(-c3ccccc3)c(C(=O)C(=O)N3CCOCC3)oc2c1`: the GI with Bacillus subtilis [8] was more than 100 µM. The inhibition of growth at 200 µM in the test on Bacillus subtilis [4] was determined as 70%; with Escherichia coli [3], 6%. The inhibition in [1] turned out to be 29%. In test [7], the half-inhibitory concentration (IC50) was determined as 71.6 µM.
`COc1cc(OC)c2c(-c3ccc(Br)cc3)c[nH]c2c1C(=O)C(=O)N1CCCCC1` gave an inhibition in [1] of 32%. The inhibition of growth at 200 µM was determined as 14% in the test on Bacillus subtilis [2] and 26% in the test on Escherichia coli [3].
